The results in this text go back to ChEMBL document CHEMBL4138042, “A Scaffold Merging Approach to Hsp90 C-terminal Inhibition: Synthesis and Evaluation of a Chimeric Library” (Medchemcomm, 2017).

The source made the active and inactive calls. The calls are words filed in the database; no cut-off is given here.

For data set [1], the system named is MCF7. The data set can be described thus: Antiproliferative activity in human MCF7 cells incubated for 72 hrs by MTS/PMS cell proliferation assay. As to conditions: MCF7, 72 h. Format: functional, cell-based. The essentials: (§1)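 Values are mean ± SD of at least three separate experiments, each run in triplicate.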
The test system of a further data set is SK-BR-3. The data set can be described thus: Antiproliferative activity in human SKBR3 cells incubated for 72 hrs by MTS/PMS cell proliferation assay. It counts as functional, cell-based. As to conditions: SK-BR-3, 72 h. The essentials: as §1
Data set [2] concerns MCF7. Nature of the data set: Induction of heat shock response in human MCF7 cells assessed as effect on Hsp90 protein levels at antiproliferative 0.5 and 10 fold IC50 incubated for 24 hrs by Western blotting method. Format: cell-based. Conditions: mcf7, 24 h. For orientation: In western blotting, separated proteins are transferred to a membrane and probed.
Data set [3] has as its target T1, Heat shock protein HSP90 (Homo sapiens) (UniProt P07900+P08238). Nature of the data set: Inhibition of HSP90 in human PC3-MM2 cells expressing luciferase assessed as reduction in heat-denatured lucifearse refolding incubated for 1 hr by luciferase rematuration assay. It counts as cell-based. The procedure, abridged: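 PC3-MM2 cells expressing firefly luciferase were heated to denature luciferase, then incubated with DMSO or test compound. Luciferase activity was then measured to gauge refolding. Read-out is RLU relative to DMSO, given as mean ± SD of at least two separate experiments run in triplicate.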

Data set [4] relates to MCF7. The data set can be described thus: Effect on actin protein expression in human MCF7 cells at 0.5 and 10 fold antiproliferative IC50 incubated for 24 hrs by Western blotting method. It counts as cell-based. As to conditions: mcf7, 24 h. The essentials:
(§2)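 Treated MCF-7 cells were analysed by western blot for the Hsp90 clients HER2, CDK4, ER-α and cyclin D1. Actin served as the Hsp90-independent control protein.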

Data set [5] has as its system MCF7. The data set can be described thus: Induction of heat shock response in human MCF7 cells assessed as effect on Hsp70 protein levels at 0.5 and 10 fold antiproliferative IC50 incubated for 24 hrs by Western blotting method. Conditions: mcf7, 24 h. Format: cell-based.
The target in data set [6] is T1, Heat shock protein HSP90 (Homo sapiens). Nature of the data set: Inhibition of HSP90 in human MCF7 cells assessed as reduction in CDK4 protein level incubated for 24 hrs by Western blotting method. Format: cell-based. The essentials: as §2
Data set [7] shares this target. The data set can be described thus: Inhibition of HSP90 in human MCF7 cells assessed as reduction in cyclin D1 protein level incubated for 24 hrs by Western blotting method. It counts as cell-based. The procedure, abridged:
as §2

Data set [8] shares this target. Nature of the data set: Inhibition of HSP90 in human MCF7 cells assessed as reduction in ERalpha protein level incubated for 24 hrs by Western blotting method. It counts as cell-based. The procedure, abridged: as §2
Data set [9] shares this target. Nature of the data set: Inhibition of HSP90 in human MCF7 cells assessed as reduction in HER2 protein level incubated for 24 hrs by Western blotting method. Format: cell-based. The procedure, abridged: as §2
Data set [10] in a line: Inhibition of full length chicken Hsp90beta (1 to 728 amino acids). On the set-up: species or system Gallus gallus.

Take `COc1cccc(-c2cc(C(=O)Nc3cccc(-c4ccc(OC5CCN(C)CC5)cc4-c4cccc(F)c4)c3)ccc2OC)c1`: the values for the concentration giving a half-maximal response (EC50) in the data set with MCF7 [1] and in the data set on SK-BR-3 were 4200 nM and 4100 nM, respectively.
As for `CN1CCC(Oc2ccc(-c3ccc(NC(=O)c4ccc(Br)cc4)cc3)c(-c3cccc(C(F)(F)F)c3)c2)CC1`, the Activity entry in the data set with MCF7 [2], in the data set with MCF7 [4] and with MCF7 [5] was “Non-Toxic” in each case. For the same molecule, the inhibition result in data set [3] is “Active”. Also, the EC50 – broadly, the concentration at which the effect is half-maximal – in the data set with MCF7 [1] amounted to 3400 nM; in the data set on SK-BR-3, 3500 nM. Besides, the inhibition entry in data set [6], in [7], in [8] and in data set [9] was “Dose-dependent effect” in each case.
As for `COc1ccc(Cn2cc(C(=O)Nc3cccc(-c4ccc(OC5CCN(C)CC5)cc4-c4cccc(C(F)(F)F)c4)c3)nn2)cc1`, in data set [3], the inhibition entry is “Active”. Besides, the EC50 in the data set on MCF7 [1] and in the data set with SK-BR-3 was 4000 nM each time.
Regarding `CN1CCC(Oc2ccc(-c3cccc(NC(=O)c4cn(Cc5ccc(C(C)(C)C)cc5)nn4)c3)c(-c3cccc(C(F)(F)F)c3)c2)CC1`, in data set [3], the inhibition result is “inactive”. The half-maximal effective concentration (EC50) with MCF7 [1] and in the data set on SK-BR-3 was 3000 nM each time.
Regarding `COc1cccc(-c2cc(C(=O)Nc3ccc(-c4ccc(OC5CCN(C)CC5)cc4-c4cccc(F)c4)cc3)ccc2OC)c1`, the EC50 was determined as 2100 nM with MCF7 [1] and 4200 nM in the data set with SK-BR-3.
`CN1CCC(Oc2ccc(-c3ccc(NC(=O)c4ccc(Br)cc4)cc3)c(-c3cccc(F)c3)c2)CC1`: the inhibition result in data set [3] is “Active”. In addition, the EC50 in the data set on MCF7 [1] worked out at 5100 nM; in the data set on SK-BR-3 it was 5200 nM.
For `CN1CCC(Oc2ccc(-c3cccc(NC(=O)c4ccc(Br)cc4)c3)c(-c3cccc(F)c3)c2)CC1`, in data set [3], the inhibition result was “Active”. Besides, the EC50 in the data set with MCF7 [1] amounted to 5600 nM; in the data set with SK-BR-3, 5900 nM.
Regarding `CN1CCC(Oc2ccc(-c3ccc(NC(=O)c4ccc(C(C)(C)C)cc4)cc3)c(-c3cccc(F)c3)c2)CC1`, the EC50 in the data set on MCF7 [1] and in the data set with SK-BR-3 was 4200 nM in each case.
`CN1CCC(Oc2ccc(-c3cccc(NC(=O)c4cn(Cc5ccc([N+](=O)[O-])cc5)nn4)c3)c(-c3cccc(C(F)(F)F)c3)c2)CC1`: in data set [3], the inhibition result is “Active”. Besides, the EC50 in the data set with MCF7 [1] was determined as 2000 nM; with SK-BR-3 it was 1900 nM.
As for `CN1CCC(Oc2ccc(-c3cccc(NC(=O)c4ccc(Br)cc4)c3)c(-c3cccc(C(F)(F)F)c3)c2)CC1`, the Activity result in the data set on MCF7 [2], in the data set on MCF7 [4] and in the data set on MCF7 [5] was “Non-Toxic” in each case. In addition, the inhibition result in data set [3] is “Active”. The EC50 came out at 3900 nM with MCF7 [1] and 3000 nM with SK-BR-3. Further, the inhibition entry in [6], in data set [7], in data set [8] and in data set [9] was “Dose-dependent effect” in each case.
Regarding `COc1cccc(-c2cc(C(=O)Nc3cccc(-c4ccc(OC5CCN(C)CC5)cc4)c3)ccc2OC)c1`, the EC50 in the data set on MCF7 [1] was determined as 1600 nM; in the data set with SK-BR-3, 1500 nM.
In the same order, the values of `COc1cccc(-c2cc(C(=O)Nc3ccc(-c4ccc(OC5CCN(C)CC5)cc4-c4cccc(C(F)(F)F)c4)cc3)ccc2OC)c1` are 2200 nM and 1800 nM.
In the case of `COc1ccc(Cn2cc(C(=O)Nc3ccc(-c4ccc(OC5CCN(C)CC5)cc4-c4cccc(C(F)(F)F)c4)cc3)nn2)cc1`, the inhibition entry in [3] is “Active”. The EC50 worked out at 900 nM with MCF7 [1] and 500 nM with SK-BR-3.
In the case of `CC(=O)Oc1ccc(C(=O)Nc2ccc(-c3ccc(OC4CCN(C)CC4)cc3-c3cccc(F)c3)cc2)cc1CC=C(C)C`, the EC50 in the data set with MCF7 [1] came to 3300 nM; in the data set with SK-BR-3, 3200 nM.
As for `CN1CCC(Oc2ccc(-c3ccc(NC(=O)c4cn(Cc5ccc(C(C)(C)C)cc5)nn4)cc3)c(-c3cccc(C(F)(F)F)c3)c2)CC1`, in [3], the inhibition result is “inactive”. Moreover, the concentration for a half-maximal effect (EC50) was 5000 nM with MCF7 [1] and 4400 nM in the data set with SK-BR-3.
As for `CN1CCC(Oc2ccc(-c3ccc(NC(=O)c4ccc(C(C)(C)C)cc4)cc3)c(-c3cccc(C(F)(F)F)c3)c2)CC1`, the EC50 turned out to be 3000 nM in the data set with MCF7 [1] and 2400 nM in the data set on SK-BR-3.
Taken in the same sequence, the figures for `CC(=O)Oc1ccc(C(=O)Nc2cccc(-c3ccc(OC4CCN(C)CC4)cc3-c3cccc(C(F)(F)F)c3)c2)cc1CC=C(C)C` were 3000 nM and 2900 nM.
In the case of `CO[C@@H]1[C@@H](OC(N)=O)[C@@H](O)[C@H](Oc2ccc3c(O)c(NC(=O)c4ccc(O)c(CC=C(C)C)c4)c(=O)oc3c2C)OC1(C)C` [NOVOBIOCIN], the EC50 in data set [10] was found to be 700000 nM.
On to `CC(=O)Oc1ccc(C(=O)Nc2ccc(-c3ccc(OC4CCN(C)CC4)cc3-c3cccc(C(F)(F)F)c3)cc2)cc1CC=C(C)C`, for which the EC50 with MCF7 [1] turned out to be 2600 nM; in the data set with SK-BR-3, 2300 nM.
With `COc1cccc(-c2cc(C(=O)NCCc3ccc(OC4CCN(C)CC4)cc3-c3cccc(C(F)(F)F)c3)ccc2OC)c1`, the values for the EC50 in the data set with MCF7 [1] and in the data set on SK-BR-3 were 2700 nM and 3500 nM, respectively.
Consider `CN1CCC(Oc2ccc(-c3ccc(NC(=O)c4cn(Cc5ccccc5)nn4)cc3)c(-c3cccc(C(F)(F)F)c3)c2)CC1`, for which the inhibition result in data set [3] is “Active”. The results for the EC50 with MCF7 [1] and in the data set with SK-BR-3 were 2900 nM and 2200 nM, respectively.
As to `CC(=O)Oc1ccc(C(=O)Nc2cccc(-c3ccc(OC4CCN(C)CC4)cc3-c3cccc(F)c3)c2)cc1CC=C(C)C`, the EC50 with MCF7 [1] is 4400 nM; with SK-BR-3 it was 3300 nM.
For the molecule `CN1CCC(Oc2ccc(-c3cccc(NC(=O)c4ccc(C(C)(C)C)cc4)c3)c(-c3cccc(F)c3)c2)CC1`, the EC50 amounted to 5200 nM in the data set on MCF7 [1] and 6200 nM with SK-BR-3.
With `CN1CCC(Oc2ccc(-c3ccc(NC(=O)c4cn(Cc5ccc([N+](=O)[O-])cc5)nn4)cc3)c(-c3cccc(C(F)(F)F)c3)c2)CC1`, the inhibition result in data set [3] was “Active”. Further, the EC50 was 1000 nM in the data set on MCF7 [1] and 800 nM with SK-BR-3.
For `CN1CCC(Oc2ccc(-c3cccc(NC(=O)c4ccc(C(C)(C)C)cc4)c3)c(-c3cccc(C(F)(F)F)c3)c2)CC1`, the figures for the EC50 with MCF7 [1] and in the data set on SK-BR-3 were 2800 nM and 1800 nM, respectively.
Regarding `COc1cccc(-c2cc(C(=O)Nc3cccc(-c4ccc(OC5CCN(C)CC5)cc4-c4cccc(C(F)(F)F)c4)c3)ccc2OC)c1`, the EC50 with MCF7 [1] was found to be 2300 nM; with SK-BR-3, 1900 nM.
Take `CN1CCC(Oc2ccc(-c3cccc(NC(=O)c4cn(Cc5ccccc5)nn4)c3)c(-c3cccc(C(F)(F)F)c3)c2)CC1`: the Activity result in the data set with MCF7 [2], in the data set with MCF7 [4] and in the data set on MCF7 [5] was “Non-Toxic” throughout. Moreover, the inhibition result in data set [3] is “Active”. Further, the concentration giving a half-maximal response (EC50) in the data set with MCF7 [1] was found to be 1700 nM; with SK-BR-3 it was 2200 nM. For the same molecule, the inhibition entry in data set [6], in data set [7], in data set [8] and in data set [9] was “Dose-dependent effect” throughout.
